According to ChEMBL document CHEMBL1137744, “Parallel synthesis, molecular modelling and further structure-activity relationship studies of new acylthiocarbamates as potent non-nucleoside HIV-1 reverse transcriptase inhibitors” (Eur J Med Chem, 2009):
Active and inactive are the calls of the source. The rule behind the calls is not given here.

Key:
[1] = tested on: Human immunodeficiency virus 1; assay: Antiviral activity against HIV1 3B expressing reverse transcriptase K103N/Y181C double mutant infected in human MT4 cells assessed as inhibition of virus-induced cytopathogenicity by MTT assay; format: functional, organism-based
[2] = tested on: Human immunodeficiency virus 1; assay: Antiviral activity against HIV1 3B expressing reverse transcriptase Y181C mutant infected in human MT4 cells assessed as inhibition of virus-induced cytopathogenicity by MTT assay; format: functional, organism-based; conditions: Human immunodeficiency virus 1, 3B
Method in brief: (§1)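 MT-4 cells infected with HIV-1 carrying the Y181C RT mutation, alongside wild-type virus. EC50 is the concentration giving 50% protection from virus-induced cytopathogenicity, read by MTT. Values are means of three separate experiments run in triplicate. The ratio is EC50(Y181C)/EC50(wt).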

[3] = tested on: Human immunodeficiency virus 1; assay: Antiviral activity against HIV1 3B infected in human MT4 cells assessed as inhibition of virus-induced cytopathogenicity by MTT assay; format: functional, organism-based; conditions: Human immunodeficiency virus 1, 3B
Method in brief: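 MT-4 cells infected with HIV-1 and read by MTT viability. EC50 is the concentration giving 50% protection of cells from virus-induced cytopathogenicity. Values are means of three separate experiments, with variation among triplicate samples under 10%.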

[4] = tested on: Human immunodeficiency virus 1; assay: Ratio of EC50 for HIV1 3B expressing reverse transcriptase Y181C mutant to EC50 for HIV1 3B; format: functional; method in brief: as §1
[5] = Selectivity index, ratio of CC50 for human MT4 cells to EC50 for HIV1 3B; format: toxicity, cell-based; conditions: read-out: Ratio CC50/EC50
Method in brief: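 Computed as CC50/EC50. Both come from MTT readings in MT-4 cells: CC50 is 50% viability loss in mock-infected cells, and EC50 is 50% protection from HIV-1-induced cytopathogenicity. Each is the mean of three experiments.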

[6] = Cytotoxicity against human MT4 cells by MTT assay; format: cell-based
Method in brief: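 Uninfected (mock-infected) MT-4 cells were exposed to compound and viability was read by MTT. CC50 is the concentration cutting viability by 50%. Values are means of three separate experiments, with triplicate samples varying by less than 10%.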

[7] = biological target: Human immunodeficiency virus type 1 reverse transcriptase (Human immunodeficiency virus 1, UniProt Q72547); assay: Inhibition of wild-type HIV1 reverse transcriptase

Row | SMILES | Activity [1] | EC50 [2] | EC50 [3] | Ratio EC50 [4] | selectivity ratio [5] | CC50 [6] | IC50 [7]
1 | Cc1cc(C(=O)N(C(=S)OCCN2C(=O)c3ccccc3C2=O)c2ccc(Cl)cc2)c(C)o1 | inactive | 7.5 µM | 0.02 µM | 375 | 2000 | 40 µM | –
2 | O=C1c2ccccc2C(=O)N1CCOC(=S)N(C(=O)c1cc2ccccc2s1)c1ccc(Cl)cc1 | inactive | 12 µM | 0.2 µM | 60 | 280 | 56 µM | –
3 | Cc1cccc2c1C(=O)N(CCOC(=S)N(C(=O)c1cccc([N+](=O)[O-])c1)c1ccc(Cl)cc1)C2=O | inactive | 4.2 µM | 0.03 µM | 140 | 1470 | 44 µM | –
4 | Cc1ccc2c(c1)C(=O)N(CCOC(=S)N(C(=O)c1cccnc1Cl)c1ccc(Cl)cc1)C2=O | inactive | 6.7 µM | 0.06 µM | 112 | 817 | 49 µM | –
5 | S=C(NCCc1ccccn1)Nc1ccc(Br)cn1 [TROVIRDINE] | inactive | 1.2 µM | – | 60 | 3000 | – | –
6 | Cc1cccc(C(=O)N(C(=S)OCCN2C(=O)c3ccccc3C2=O)c2ccc(Cl)cc2)c1 | inactive | 6 µM | 0.01 µM | 600 | 5800 | 58 µM | –
7 | O=C1Nc2ccc(Cl)cc2[C@@](C#CC2CC2)(C(F)(F)F)O1 [EFAVIRENZ] | inactive | 0.01 µM | – | – | – | – | –
8 | CC(COC(=S)N(C(=O)c1cccc([N+](=O)[O-])c1)c1ccc(Cl)cc1)N1C(=O)c2ccccc2C1=O (racemic) | inactive | 5 µM | 0.05 µM | 100 | 1540 | 77 µM | –
9 | Cc1cc(C(=O)N(C(=S)OCCN2C(=O)c3ccccc3C2=O)c2ccc(Cl)cc2)ccc1Br | inactive | 10.9 µM | 0.007 µM | 1557 | 2570 | 18 µM | –
10 | O=C1c2ccccc2C(=O)N1CCOC(=S)N(C(=O)c1cccc(Cl)c1Cl)c1ccc(Cl)cc1 | inactive | 4.2 µM | 0.1 µM | 42 | 540 | 54 µM | –
11 | O=C1c2ccccc2C(=O)N1CCOC(=S)N(C(=O)c1ccc2ccccc2c1)c1ccc(Cl)cc1 | inactive | 11 µM | 0.02 µM | 550 | 1850 | 37 µM | –
12 | O=C1c2ccccc2C(=O)N1CCOC(=S)N(C(=O)c1ccc(Cl)c([N+](=O)[O-])c1)c1ccc(Cl)cc1 | inactive | 9 µM | 0.02 µM | 450 | 2400 | 48 µM | –
13 | O=C1c2ccccc2C(=O)N1CCOC(=S)N(C(=O)c1ccc([N+](=O)[O-])cc1)c1ccc(Cl)cc1 | inactive | 26 µM | 0.06 µM | 433 | > 1670 | > 100 µM | –
14 | O=C1c2ccccc2C(=O)N1CCOC(=S)N(C(=O)c1cc(F)ccc1F)c1ccc(Cl)cc1 | inactive | 5.7 µM | 0.02 µM | 285 | 2700 | 54 µM | –
15 | O=C1c2ccccc2C(=O)N1CCOC(=S)N(C(=O)c1ccc(F)cc1F)c1ccc(Cl)cc1 | inactive | 5.4 µM | 0.01 µM | 540 | 5200 | 52 µM | –
16 | O=C1c2ccccc2C(=O)N1CCOC(=S)N(C(=O)c1cc(Cl)cc(Cl)c1)c1ccc(Cl)cc1 | inactive | 8.2 µM | 0.008 µM | 1025 | 4000 | 32 µM | –
17 | Cc1ccc2c(c1)C(=O)N(CCOC(=S)N(C(=O)c1ccc(Cl)cc1)c1ccc([N+](=O)[O-])cc1)C2=O | – | – | 0.04 µM | – | > 2500 | > 100 µM | 0.3 µM
18 | Cc1ccc(C(=O)N(C(=S)OCCN2C(=O)c3ccccc3C2=O)c2ccc(Cl)cc2)cc1 | inactive | 8.5 µM | 0.05 µM | 170 | > 2000 | > 100 µM | –
19 | Cc1ccc(N(C(=O)c2ccccc2[N+](=O)[O-])C(=S)OCCN2C(=O)c3ccccc3C2=O)cc1 | – | – | 0.4 µM | – | 250 | 100 µM | –
20 | O=C1c2ccccc2C(=O)N1CCOC(=S)N(C(=O)c1ccc(F)c(F)c1)c1ccc(Cl)cc1 | inactive | 56 µM | 0.008 µM | 7000 | 6500 | 52 µM | –
21 | O=C1c2ccccc2C(=O)N1CCOC(=S)N(C(=O)c1cccc(F)c1F)c1ccc(Cl)cc1 | inactive | 6 µM | 0.008 µM | 750 | 7250 | 58 µM | –
22 | CC(CN1C(=O)c2ccccc2C1=O)OC(=S)N(C(=O)c1cccc([N+](=O)[O-])c1)c1ccc(Cl)cc1 (racemic) | – | – | 0.7 µM | – | 44.3 | 31 µM | –
23 | O=C1c2ccccc2C(=O)N1CCOC(=S)N(C(=O)c1c(Cl)cccc1Cl)c1ccc(Cl)cc1 | – | – | 5.6 µM | – | 3.6 | 20 µM | –
24 | O=C1c2ccccc2C(=O)N1CCOC(=S)N(C(=O)c1cccnc1Cl)c1ccc(Br)cc1 | inactive | 2.3 µM | 0.2 µM | 11 | > 500 | > 100 µM | 0.7 µM
25 | O=C1c2ccccc2C(=O)N1CCOC(=S)N(C(=O)c1ccco1)c1ccc(Cl)c(Cl)c1 | – | – | 0.69 µM | – | 145 | 100 µM | –
